Assay results as given in ChEMBL document CHEMBL1122179, “1-(alkylamino)isochromans: hypotensives with peripheral and central activities” (J Med Chem, 1982).

Assays:
Rattus norvegicus [1] = experiment: Pressor effects of intravenous phenylephrine (2.5 ug/kg) was measured in anesthetized rats at 0 min.; type: functional
In short: (§1)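 Female Sprague-Dawley rats (200–300 g), anesthetized iv with α-chloralose (40 mg/kg), urethane (40 mg/kg) and pentobarbital (15 mg/kg). Carotid artery catheter for blood pressure and heart rate, jugular vein for drugs. Test agent given at 1.0 mg/kg iv in 0.1 M citric acid (1 mg/mL). Pressor responses to iv norepinephrine 0.1 μg/kg, phenylephrine 2.5 μg/kg and angiotensin I 0.1 μg/kg were taken before and 15, 30, 45 and 60 min after dosing. Mean ± SEM.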

Rattus norvegicus [2] = experiment: Pressor effects of intravenous phenylephrine (2.5 ug/kg) was measured in anesthetized rats at 60 min.; type: functional
In short: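 Female Sprague–Dawley rats (200–300 g) anesthetized iv with α-chloralose 40 mg/kg, urethane 40 mg/kg and pentobarbital 15 mg/kg. Carotid artery catheterized for blood pressure, jugular vein for drugs. Pressor response to iv phenylephrine 2.5 µg/kg measured before and 15, 30, 45, 60 min after 1.0 mg/kg iv test drug dissolved in 0.1 M citric acid (1 mg/mL). Mean ± SEM.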

Rattus norvegicus [3] = experiment: Pressor effects of intravenous norepinephrine (0.1 ug/kg) was measured in anesthetized rats at 60 min.; type: functional; in short: as §1
Rattus norvegicus [4] = experiment: Mean arterial pressure of compound was measured in anesthetized rats at 60 min; type: functional, Artery; in short: as §1
Rattus norvegicus [5] = experiment: Heart rate of compound was measured in anesthetized rats at 60 min.; type: functional; in short: as §1
Rattus norvegicus [6] = experiment: Heart rate of compound was measured in anesthetized rats at 0 min.; type: functional; in short: as §1
Rattus norvegicus [7] = experiment: Mean arterial pressure of compound was measured in anesthetized rats at 0 min.; type: functional, Artery; in short: as §1
Rattus norvegicus [8] = experiment: Delta BP refers to oral hypotensive activity of compound which is evaluated at 4 hr and 24 hr in restrained, normotensive conscious rats at a dose of 15 mg/kg; -20/-18; type: functional
In short: (§2)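 Female Sprague-Dawley rats, normotensive, restrained in a towel. Blood pressure was read directly via chronic indwelling aortic cannulas exteriorized at the nape, before and 4 and 24 h after an oral dose suspended in carboxymethylcellulose (10 mL/kg). Values from two animals were averaged at each time; a mean change of at least 5 mmHg was taken as significant (p < 0.05).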

Rattus norvegicus [9] = experiment: Delta BP refers to oral hypotensive activity of compound which is evaluated at 4 hr and 24 hr in restrained, normotensive conscious rats at a dose of 5 mg/kg; -9/-3; type: functional; in short: as §2
Rattus norvegicus [10] = experiment: Pressor effects of intravenous norepinephrine (0.1 ug/kg) was measured in anesthetized rats at 0 min.; type: functional; in short: as §1
[11] = target: T1, Adrenergic receptor alpha-1 (Rattus norvegicus, UniProt P15823+P23944+P43140); experiment: Compound was tested for the inhibition of [3H]prazosin binding alpha-1-adrenergic receptor of crude rat brain membrane.
T1 sequence (P15823 whole entry): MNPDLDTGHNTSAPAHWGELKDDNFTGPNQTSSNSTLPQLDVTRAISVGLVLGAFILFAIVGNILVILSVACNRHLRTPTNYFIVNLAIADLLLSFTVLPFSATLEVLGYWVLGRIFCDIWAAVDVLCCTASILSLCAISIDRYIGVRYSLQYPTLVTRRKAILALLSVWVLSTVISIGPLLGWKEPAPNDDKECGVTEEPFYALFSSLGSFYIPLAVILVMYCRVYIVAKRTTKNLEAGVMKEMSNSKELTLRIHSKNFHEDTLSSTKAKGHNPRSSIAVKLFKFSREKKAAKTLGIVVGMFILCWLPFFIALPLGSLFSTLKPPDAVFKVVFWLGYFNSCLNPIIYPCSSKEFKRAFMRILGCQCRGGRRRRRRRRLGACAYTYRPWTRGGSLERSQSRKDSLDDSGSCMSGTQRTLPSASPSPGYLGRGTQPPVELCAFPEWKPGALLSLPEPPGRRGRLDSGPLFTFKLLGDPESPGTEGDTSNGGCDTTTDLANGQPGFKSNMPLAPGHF
T1 sequence (P23944 whole entry): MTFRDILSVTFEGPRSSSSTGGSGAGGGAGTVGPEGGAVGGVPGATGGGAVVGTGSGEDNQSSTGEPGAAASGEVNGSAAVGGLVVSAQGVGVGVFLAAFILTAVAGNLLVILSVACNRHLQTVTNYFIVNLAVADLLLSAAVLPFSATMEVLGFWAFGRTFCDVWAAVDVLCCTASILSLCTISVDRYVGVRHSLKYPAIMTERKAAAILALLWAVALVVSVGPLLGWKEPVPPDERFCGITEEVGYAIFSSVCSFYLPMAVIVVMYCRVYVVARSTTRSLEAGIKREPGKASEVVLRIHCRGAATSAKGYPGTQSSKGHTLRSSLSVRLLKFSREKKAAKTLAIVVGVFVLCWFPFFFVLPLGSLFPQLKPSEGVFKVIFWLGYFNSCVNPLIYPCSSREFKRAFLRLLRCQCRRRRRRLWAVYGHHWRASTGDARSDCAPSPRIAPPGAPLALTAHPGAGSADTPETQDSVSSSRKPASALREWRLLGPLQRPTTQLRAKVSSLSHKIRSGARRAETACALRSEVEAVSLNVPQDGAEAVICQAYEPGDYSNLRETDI
T1 sequence (P43140 whole entry): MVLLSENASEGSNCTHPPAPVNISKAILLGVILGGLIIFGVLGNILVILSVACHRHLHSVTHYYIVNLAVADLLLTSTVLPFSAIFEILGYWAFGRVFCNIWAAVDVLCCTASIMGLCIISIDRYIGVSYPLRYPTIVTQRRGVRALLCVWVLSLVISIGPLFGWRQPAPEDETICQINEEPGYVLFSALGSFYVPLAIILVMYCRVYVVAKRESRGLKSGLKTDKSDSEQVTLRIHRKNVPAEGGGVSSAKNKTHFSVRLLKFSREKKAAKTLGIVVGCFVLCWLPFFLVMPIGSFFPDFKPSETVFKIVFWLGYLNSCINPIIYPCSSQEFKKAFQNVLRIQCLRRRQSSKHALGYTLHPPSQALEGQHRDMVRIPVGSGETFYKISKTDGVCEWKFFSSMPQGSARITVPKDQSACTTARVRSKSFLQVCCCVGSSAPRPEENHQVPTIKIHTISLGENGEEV

Which Pressor response (Rattus norvegicus [1]) does the source give for COc1cc2c(cc1OC)C(CCN1CCN(c3ccc(F)cc3)CC1)OCC2 (stereo unspecified) here?
Its Pressor response is 48 mmHg.

What about the Pressor response (Rattus norvegicus [2]) of the same compound?
The Pressor response was 16 mmHg.

What about the Pressor response (Rattus norvegicus [3]) of the same compound?
Its Pressor response is 7 mmHg.

What about the MAP (Rattus norvegicus [4]) of the same compound?
Its MAP is 87 mmHg.

What about the HR (Rattus norvegicus [5]) of the same compound?
The HR was 426 beats min-1.

And the HR (Rattus norvegicus [6])?
Its HR is 417 beats min-1.

What about the MAP (Rattus norvegicus [7]) of the same compound?
The MAP was 105 mmHg.

And the Delta blood pressure (Rattus norvegicus [8])?
The Delta blood pressure was -20 mmHg.

And the Delta blood pressure (Rattus norvegicus [9])?
The Delta blood pressure was -9 mmHg.

And the Pressor response (Rattus norvegicus [10])?
The Pressor response was 19 mmHg.

And the Ki [11]?
The Ki was 4 nM.
